One may read the EC50 as the concentration that produces a half-maximal response. In general, Emax refers to the size of the effect at its maximum, as opposed to the concentration needed.

Structures are written as SMILES. Calls of active or inactive are those of the source. The calls are words filed in the database; no cut-off is given here. A value given as a limit tells only on which side of the number the result lay.

Test [1] concerns the target Putative P2Y purinoceptor 10 (Mus musculus, UniProt Q8BFU7). As to the kind of experiment: (§1) Agonist activity at mouse P2Y10 receptor expressed in HEK293A cells after 1.5 hrs by alkaline phosphatase tagged-TGFalpha shedding assay. In kind it is cell-based, HEK293-A. The method in brief: (§2)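 Transient transfection of HEK293 cells with AP-TGFα plus the mouse receptor. For GPR34, HEK293A cells also got a chimeric Gαq/i1 subunit; P2Y10 was run in HEK293A and GPR174 in HEK293FT. Cells were seeded 24 h post-transfection in 5 mM HEPES (pH 7.4) HBSS onto serial 3.2-fold compound dilutions (top final 32 μM or lower, limited by mock-cell signal). Ki16425 was present, and incubation ran 1.5 h.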

Test [2] has as its target Putative P2Y purinoceptor 10 (Mus musculus) (UniProt Q8BFU7). Described as §1. It counts as cell-based. The note with it: HEK293-A. The essentials:
as §2

For test [3], the target named is Probable G-protein coupled receptor 34 (Mus musculus, UniProt Q9R1K6). In words: (§3) Agonist activity at mouse GPR34 expressed in HEK293A cells cotransfected with chimeric Galphaq/il after 1.5 hrs by alkaline phosphatase tagged-TGFalpha shedding assay. It counts as cell-based, HEK293-A.
Chain of Probable G-protein coupled receptor 34 (Q9R1K6 whole entry): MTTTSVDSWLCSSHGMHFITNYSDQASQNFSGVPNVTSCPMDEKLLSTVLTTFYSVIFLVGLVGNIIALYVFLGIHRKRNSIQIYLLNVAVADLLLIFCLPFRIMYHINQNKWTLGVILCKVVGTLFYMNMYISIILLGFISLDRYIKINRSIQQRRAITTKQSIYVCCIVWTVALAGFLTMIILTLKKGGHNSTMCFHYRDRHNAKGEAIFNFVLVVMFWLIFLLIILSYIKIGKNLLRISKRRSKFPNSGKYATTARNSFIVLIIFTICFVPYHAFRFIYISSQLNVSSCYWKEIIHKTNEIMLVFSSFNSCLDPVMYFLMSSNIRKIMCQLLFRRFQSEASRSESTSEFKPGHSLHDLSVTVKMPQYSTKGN
Test [4] addresses Probable G-protein coupled receptor 34 (Mus musculus) (UniProt Q9R1K6). The test is described as §3. In kind it is cell-based. Particulars: HEK293-A.
Test [5] addresses Probable G-protein coupled receptor 174 (Mus musculus) (UniProt Q3U507). As to the kind of experiment: Agonist activity at mouse GPR174 expressed in HEK293FT cells after 1.5 hrs by alkaline phosphatase tagged-TGFalpha shedding assay. In kind it is cell-based. The essentials:
as §2

The target of test [6] is Putative P2Y purinoceptor 10 (Mus musculus) (UniProt Q8BFU7). As to the kind of experiment: Intrinsic activity at mouse P2Y10 receptor expressed in HEK293A cells after 1.5 hrs by alkaline phosphatase tagged-TGFalpha shedding assay relative to diF-C3-ph-o-O-C11. It counts as cell-based. The note with it: HEK293-A. The method in brief: (§4)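 It is a dimensionless estimate of agonist activity. The GPR34 assay used HEK293A cells with chimeric Gαq/i1 and a 1.5 h incubation; the P2Y10 assay used HEK293A cells.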
Chain of Putative P2Y purinoceptor 10 (Mus musculus) (Q8BFU7 whole entry): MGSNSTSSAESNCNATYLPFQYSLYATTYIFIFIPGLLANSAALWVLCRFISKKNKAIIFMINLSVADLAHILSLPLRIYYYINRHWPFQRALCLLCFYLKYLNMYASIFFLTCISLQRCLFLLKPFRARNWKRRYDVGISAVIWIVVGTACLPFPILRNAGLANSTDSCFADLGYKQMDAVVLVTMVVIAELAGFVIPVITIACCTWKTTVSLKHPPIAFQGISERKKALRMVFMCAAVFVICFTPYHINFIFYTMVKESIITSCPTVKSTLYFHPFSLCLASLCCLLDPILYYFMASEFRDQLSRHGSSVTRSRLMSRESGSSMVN

Test [7] deals with Probable G-protein coupled receptor 34 (Mus musculus) (UniProt Q9R1K6). In words: Intrinsic activity at mouse GPR34 expressed in HEK293A cells cotransfected with chimeric Galphaq/il after 1.5 hrs by alkaline phosphatase tagged-TGFalpha shedding assay relative to O-(Hydroxy(((2R,3R)-2-(((3-(2-((3-phenoxybenzyl)oxy)phenyl)-propanoyl)oxy)methyl)tetrahydro-2H-pyran-3-yl)oxy)phosphoryl)-L-serine. The note with it: HEK293-A. It counts as cell-based. The method in brief:
as §4

Chain of Probable G-protein coupled receptor 174 (Mus musculus) (Q3U507 whole entry): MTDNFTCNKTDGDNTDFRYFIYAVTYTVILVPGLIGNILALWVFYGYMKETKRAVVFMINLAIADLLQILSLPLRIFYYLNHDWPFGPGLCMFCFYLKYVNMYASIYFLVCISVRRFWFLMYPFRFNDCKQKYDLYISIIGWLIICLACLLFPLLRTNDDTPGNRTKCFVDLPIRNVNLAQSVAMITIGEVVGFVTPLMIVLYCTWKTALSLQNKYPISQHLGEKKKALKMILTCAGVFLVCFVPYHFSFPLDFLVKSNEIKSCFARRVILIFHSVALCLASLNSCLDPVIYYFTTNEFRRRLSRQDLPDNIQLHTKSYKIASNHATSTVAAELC
Chain of Putative P2Y purinoceptor 10 (Q8BFU7 whole entry): as the sequence (Q8BFU7 whole entry) above
Chain of Probable G-protein coupled receptor 34 (Mus musculus) (Q9R1K6 whole entry): as the sequence (Q9R1K6 whole entry) above

Regarding `CCCCCCCCCCCOc1ccccc1CCC(=O)O[C@H]1CCCO[C@@H]1COP(=O)(O)OCC(N)C(=O)O` (single isomer, unassigned), the EC50 was 290 nM in test [1] (read-out: EC50) and “Not Active” in test [3] (hek293-a). Also, the Emax in test [2] was 7.2%; in test [4] it was below 3%. Besides, in test [4], the pEC50 entry is “inactive”. Also, in test [5], the result was inactive. The same molecule displayed an Intrinsic activity in test [6] of 0.0098. In test [7], the Intrinsic activity entry is “inactive”.

For `CCCCCCCCCCCOc1ccccc1CCC(=O)O[C@@H]1CCCO[C@@H]1COP(=O)(O)OCC(N)C(=O)O` (single isomer, unassigned), the EC50 in test [1] (read-out: EC50) and in test [3] (read-out: EC50) was above 1000 nM in each case. Besides, the Emax entry in test [2] and in test [4] was “inactive” throughout. Besides, in test [5], the outcome was inactive. Also, the Intrinsic activity result in test [6] and in test [7] was “inactive” each time.

Turning to `CCCCCCCCCCCOc1ccccc1CCC(=O)OC[C@H]1OCCC[C@@H]1OP(=O)(O)OC[C@H](N)C(=O)O`, the EC50 stood at 610 nM in test [1] (read-out: EC50) and 640 nM in test [3] (read-out: EC50). Moreover, the Emax turned out to be 7.5% in test [2] and 5.3% in test [4]. The outcome in test [5] was inactive. Besides, the Intrinsic activity in test [6] is 0.002; in test [7], 0.082.

`CCCCCCCCCCCOc1ccccc1CCC(=O)O[C@@H]1C=CCO[C@@H]1COP(=O)(O)OCC(N)C(=O)O` (single isomer, unassigned): the EC50 in test [1] (read-out: EC50) and in test [3] (read-out: EC50) was above 1000 nM throughout. Further, the Emax entry in test [2] and in test [4] was “inactive” throughout. The Intrinsic activity entry in test [6] and in test [7] was “inactive” in each case.

On to `N[C@@H](COP(=O)(O)OC[C@H]1OCCC[C@@H]1OC(=O)CCc1ccccc1OCc1cccc(Oc2ccccc2)c1)C(=O)O`, for which the EC50 in test [1] (read-out: EC50) and in test [3] (read-out: EC50) was above 1000 nM throughout. In addition, the Emax entry in test [2] and in test [4] was “inactive” each time. Further, the outcome in test [5] was inactive. The Intrinsic activity result in test [6] and in test [7] was “inactive” each time.

Turning to `N[C@@H](COP(=O)(O)O[C@H]1C=CCO[C@@H]1COC(=O)CCc1ccccc1OCc1cccc(Oc2ccccc2)c1)C(=O)O`, the EC50 in test [1] (read-out: EC50) was 330 nM; in test [3] (read-out: EC50), 460 nM. Further, the Emax in test [2] is 11.5%; in test [4], 11.7%. Further, the Intrinsic activity in test [6] came to 0.0053; in test [7], 0.25.

For the molecule `N[C@@H](COP(=O)(O)O[C@@H]1CCCO[C@@H]1COC(=O)CCc1cccc(OCc2cccc(Oc3ccccc3)c2)c1)C(=O)O`, the EC50 in test [1] (read-out: EC50) and in test [3] (read-out: EC50) was above 1000 nM in each case. The Emax result in test [2] and in test [4] was “inactive” each time. The Intrinsic activity result in test [6] and in test [7] was “inactive” throughout.

With `N[C@@H](COP(=O)(O)OC[C@H]1OCC=C[C@@H]1OC(=O)CCc1ccccc1OCc1cccc(Oc2ccccc2)c1)C(=O)O`, the concentration for a half-maximal effect (EC50) in test [1] (read-out: EC50) and in test [3] (read-out: EC50) was above 1000 nM throughout. Also, the Emax result in test [2] and in test [4] was “inactive” each time. The Intrinsic activity entry in test [6] and in test [7] was “inactive” in each case.

With `N[C@@H](COP(=O)(O)O[C@@H]1CCCO[C@@H]1COC(=O)CCc1ccc(OCc2cccc(Oc3ccccc3)c2)cc1)C(=O)O`, the 50% effective concentration (EC50) in test [1] (read-out: EC50) is above 1000 nM; in test [3] (hek293-a), “Not Active”. Also, the Emax result in test [2] is “inactive”. Besides, the Intrinsic activity result in test [6] is “inactive”.

Turning to `CCCCCCCC/C=C\CCCCCCCC(=O)O[C@H]1C=CCO[C@@H]1COP(=O)(O)OC[C@H](N)C(=O)O`, the EC50 is above 1000 nM in test [1] (read-out: EC50) and “Not Active” in test [3] (hek293-a). In addition, in test [2], the Emax result was “inactive”. Besides, the Intrinsic activity entry in test [6] was “inactive”.

Turning to `N[C@@H](COP(=O)(O)OC[C@H]1OCCC[C@H]1OC(=O)CCc1cccc(OCc2cccc(Oc3ccccc3)c2)c1)C(=O)O`, the EC50 is above 1000 nM in test [1] (read-out: EC50) and “Not Active” in test [3] (hek293-a). The Emax result in test [2] was “inactive”. For the same molecule, the Intrinsic activity result in test [6] was “inactive”.

For the molecule `N[C@@H](COP(=O)(O)O[C@H]1CCCO[C@@H]1COC(=O)CCc1ccccc1OCc1cccc(Oc2ccccc2)c1)C(=O)O`, the EC50 is above 1000 nM in test [1] (read-out: EC50) and 340 nM in test [3] (read-out: EC50). In test [2], the Emax result was “inactive”. In test [4], this molecule came in with an Emax of 9.8%. Besides, the outcome in test [5] was inactive. Also, in test [6], the Intrinsic activity entry was “inactive”. The molecule further had an Intrinsic activity in test [7] of 0.24.

Turning to `CCCCCCCCCCCOc1ccccc1CCC(=O)O[C@H]1C=CCO[C@@H]1COP(=O)(O)OCC(N)C(=O)O` (single isomer, unassigned), the figures for the EC50 in test [1] (read-out: EC50) and in test [3] (hek293-a) were above 1000 nM and “Not Active”, respectively. Besides, the Emax entry in test [2] and in test [4] was “inactive” each time. Also, the pEC50 result in test [4] is “inactive”. Moreover, the Intrinsic activity result in test [6] and in test [7] was “inactive” in each case.

For `N[C@@H](COP(=O)(O)O[C@@H]1C=CCO[C@@H]1COC(=O)CCc1ccccc1OCc1cccc(Oc2ccccc2)c1)C(=O)O`, the figures for the EC50 in test [1] (read-out: EC50) and in test [3] (read-out: EC50) were above 1000 nM and 600 nM, respectively. The Emax result in test [2] was “inactive”. The molecule further registered a maximal effect (Emax) in test [4] of 12.4%. Further, in test [6], the Intrinsic activity result is “inactive”. The molecule also gave an Intrinsic activity in test [7] of 0.2.

For `N[C@@H](COP(=O)(O)OC[C@H]1OCC=C[C@H]1OC(=O)CCc1ccccc1OCc1cccc(Oc2ccccc2)c1)C(=O)O`, the EC50 in test [1] (read-out: EC50) is above 1000 nM; in test [3] (read-out: EC50) it was 180 nM. The Emax result in test [2] is “inactive”. In test [4], the Emax came out at 16.5%. The Intrinsic activity entry in test [6] was “inactive”. Besides, in test [7], the Intrinsic activity was determined as 0.86.

With `CCCCCCCC/C=C\CCCCCCCC(=O)OC[C@@H]1OCC=C[C@H]1OP(=O)(O)OC[C@@H](N)C(=O)O` (single isomer, unassigned), the values for the EC50 in test [1] (read-out: EC50) and in test [3] (read-out: EC50) were 450 nM and above 1000 nM, respectively. This molecule also gave a maximum response (Emax) in test [2] of 11.5%. Besides, the Emax result in test [4] was “inactive”. This molecule gave an Intrinsic activity in test [6] of 0.004. In test [7], the Intrinsic activity entry is “inactive”.

With `CCCCCCCC/C=C\CCCCCCCC(=O)OC[C@@H]1OCCC[C@@H]1OP(=O)(O)OC[C@@H](N)C(=O)O` (single isomer, unassigned), the EC50 result in test [1] (hek293-a) was “Not Active”; in test [3] (read-out: EC50), 210 nM. In test [4], the Emax was found to be 11.1%. Besides, in test [5], the outcome was inactive. This molecule also returned an Intrinsic activity in test [7] of 0.53.

Take `CCCCCCCC/C=C\CCCCCCCC(=O)OC[C@@H]1OCC=C[C@@H]1OP(=O)(O)OC[C@@H](N)C(=O)O` (single isomer, unassigned): the EC50 in test [1] (read-out: EC50) and in test [3] (read-out: EC50) was above 1000 nM each time. For the same molecule, the Emax entry in test [2] and in test [4] was “inactive” each time. In addition, the Intrinsic activity result in test [6] and in test [7] was “inactive” in each case.

Consider `CCCCCCCC/C=C\CCCCCCCC(=O)OC[C@@H]1OCCC[C@H]1OP(=O)(O)OC[C@@H](N)C(=O)O` (single isomer, unassigned), for which the EC50 worked out at 450 nM in test [1] (read-out: EC50) and 100 nM in test [3] (read-out: EC50). Also, the Emax in test [4] was 8.7%. Besides, the result in test [5] was inactive. The molecule further returned an Intrinsic activity in test [7] of 1.03.

As to `CCCCCCCCCCCOc1ccccc1CCC(=O)OC[C@H]1OCCC[C@H]1OP(=O)(O)OC[C@H](N)C(=O)O`, the EC50 in test [1] (read-out: EC50) amounted to 470 nM; in test [3] (read-out: EC50) it was 110 nM. For the same molecule, the Emax is 10.6% in test [2] and 5.2% in test [4]. The outcome in test [5] was inactive. Also, the results for the Intrinsic activity in test [6] and in test [7] were 0.0038 and 0.41, respectively.

For `CCCCCCCC/C=C\CCCCCCCC(=O)O[C@@H]1C=CCO[C@@H]1COP(=O)(O)OC[C@H](N)C(=O)O`, the EC50 was above 1000 nM in test [1] (read-out: EC50) and 560 nM in test [3] (read-out: EC50). The Emax result in test [2] is “inactive”. Moreover, in test [6], the Intrinsic activity result is “inactive”.

On to `N[C@@H](COP(=O)(O)OC[C@H]1OCCC[C@H]1OC(=O)CCc1ccc(OCc2cccc(Oc3ccccc3)c2)cc1)C(=O)O`, for which the EC50 in test [1] (read-out: EC50) and in test [3] (read-out: EC50) was above 1000 nM throughout. In addition, the Emax result in test [2] and in test [4] was “inactive” in each case. Besides, the Intrinsic activity result in test [6] and in test [7] was “inactive” throughout.

For the molecule `CCCCCCCC/C=C\CCCCCCCC(=O)O[C@H]1CCCO[C@@H]1COP(=O)(O)OC[C@H](N)C(=O)O`, the EC50 result in test [1] (hek293-a) and in test [3] (hek293-a) was “Not Active” each time. The result in test [5] was inactive.

Regarding `CCCCCCCC/C=C\CCCCCCCC(=O)O[C@@H]1CCCO[C@@H]1COP(=O)(O)OC[C@H](N)C(=O)O`, the EC50 in test [1] (read-out: EC50) and in test [3] (read-out: EC50) was above 1000 nM throughout. For the same molecule, the result in test [5] was inactive.

For the origin of these results see ChEMBL document CHEMBL3813596, “Conformational Constraint of the Glycerol Moiety of Lysophosphatidylserine Affords Compounds with Receptor Subtype Selectivity” (J Med Chem, 2016).
